Laboratory results reported in ChEMBL document CHEMBL5030505, “Assessment of NR4A Ligands That Directly Bind and Modulate the Orphan Nuclear Receptor Nurr1” (J Med Chem, 2020).
Calls of active or inactive are those of the source. No cut-off for these calls is given here.

Tests used:
Assay type in all cases: cell-based
[1] = biological target: Nuclear receptor subfamily 4 group A member 2 (Homo sapiens) (UniProt P43354); test: Modulation of full length human Nurr1 expressed in PC12 cells co-transfected with RXRalpha and luciferase reporter plasmid harboring NurRE response element assessed as increase in luciferase activity at 100 uM incubated for 18 hrs by luciferase reporter gene assay; details: PC-12, filed as modulator
Procedure, shortened: (§1)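 PC12 cells were grown at 37°C and 5% CO2 in […] medium with 15% horse serum and 2.5% FBS. They were transfected with full-length Nurr1 (1 μg) plus full-length RXRα (1 μg) and 3xNBRE- or 3xNurRE-luciferase reporter (6 μg) for 18 h, then replated at 10,000 cells/well for 4 h. Ligand or vehicle (water, ethanol or DMSO) was added in quadruplicate for 18 h. Luminescence was read as fold change over vehicle. Results are mean ± s.e.m., n=4, from 2 independent experiments, analysed by one-way ANOVA against vehicle.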

[2] = biological target: Nuclear receptor subfamily 4 group A member 2 (Homo sapiens) (UniProt P43354); test: Modulation of full length human Nurr1 expressed in HEK293T cells co-transfected with luciferase reporter plasmid harboring NurRE response element assessed as increase in luciferase activity at 100 uM incubated for 18 hrs by luciferase reporter gene assay; details: filed as modulator
Procedure, shortened: (§2)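 Full-length Nurr1 plasmid, alone (2 μg) or 1 μg plus full-length RXRα (1 μg), cotransfected with 3xNBRE- or 3xNurRE-luciferase reporter (6 μg) using Lipofectamine 2000, 18 h. Cells replated at 10,000/well for 4 h. Four ligand concentrations, or vehicle (water, ethanol or DMSO), added in quadruplicate for 18 h. Luciferase read. Fold change vs vehicle, mean ± s.e.m., one-way ANOVA vs vehicle.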

HEK-293T = test: Cytotoxicity in human HEK293T cells assessed as reduction in cell viability at 0.01 to 100 uM incubated for 18 hrs by Cell Titer-Glo assay; details: dose 0.01-100 µM
Procedure, shortened: (§3)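 Cells seeded at 1.5 million per 10-cm dish. Next day they were replated at 10,000 cells/well and rested 4 h. Ligand or vehicle (water, ethanol or DMSO, by ligand) was added in dose-response format in quadruplicate. After 18 h, viability was read by CellTiter-Glo luminescence. Data are mean ± s.e.m., generally representative of 2 independent experiments. One-way ANOVA versus vehicle.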

[3] = biological target: Nuclear receptor subfamily 4 group A member 2 (Homo sapiens) (UniProt P43354); test: Modulation of full length human Nurr1 expressed in SKNBE(2) cells co-transfected with luciferase reporter plasmid harboring NurRE response element assessed as increase in luciferase activity at 100 uM incubated for 18 hrs by luciferase reporter gene assay; details: SKNBE2, filed as modulator
PC-12 [4] = test: Cytotoxicity in rat PC-12 cells assessed as reduction in cell viability at 0.01 to 100 uM incubated for 18 hrs by Cell Titer-Glo assay; details: pc-12, 18 h, dose 0.01-100 µM; procedure, shortened: as §3
[5] = biological target: Nuclear receptor subfamily 4 group A member 2 (Homo sapiens) (UniProt P43354); test: Modulation of full length human Nurr1 expressed in SKNBE(2) cells co-transfected with luciferase reporter plasmid harboring NBRE response element assessed as increase in luciferase activity at 100 uM incubated for 18 hrs by luciferase reporter gene assay; details: SKNBE2, filed as modulator
Procedure, shortened: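 Transfection of SK-N-BE(2)-C cells (1:1 EMEM/F12, 10% FBS, 37°C, 5% CO2) used full-length Nurr1 alone (2 μg, no RXRα) with 3xNBRE- or 3xNurRE-luciferase reporter (6 μg) for 18 h. Cells were replated at 10,000/well for 4 h, then exposed to ligand or vehicle in quadruplicate for 18 h. Luminescence was expressed as fold over vehicle, as mean ± s.e.m. (n=4) from 2 independent experiments, one-way ANOVA against vehicle.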

[6] = biological target: Nuclear receptor subfamily 4 group A member 2 (Homo sapiens) (UniProt P43354); test: Modulation of full length human Nurr1 expressed in PC12 cells co-transfected with luciferase reporter plasmid harboring NurRE response element assessed as increase in luciferase activity at 100 uM incubated for 18 hrs by luciferase reporter gene assay; details: PC-12, filed as modulator
Procedure, shortened: (§4)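 Here PC12 cells (FK-12 medium, 15% horse serum, 2.5% FBS, 37°C, 5% CO2) received full-length Nurr1 (2 μg) without RXRα, plus 3xNBRE- or 3xNurRE-luciferase reporter (6 μg), for 18 h. Cells were replated at 10,000/well for 4 h, then treated with ligand or vehicle in quadruplicate for 18 h. Luciferase luminescence was normalized to vehicle-treated cells. Results are mean ± s.e.m. (n=4) from 2 independent experiments, with one-way ANOVA against vehicle.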

HEK293T = test: Modulation of Gal4-fused VP16 expressed in HEK293T cells co-transfected with UAS repoter gene assessed as increase in luciferase activity at 0.01 to 100 uM incubated for 18 hrs by luciferase reporter gene assay; details: Human alphaherpesvirus 2, filed as modulator, dose 0.01-100 µM
Procedure, shortened: (§5)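 Cells in 10-cm dishes were transfected with Gal4-VP16 expression plasmid (2 μg) plus 5xUAS-luciferase reporter (2 μg) for 18 h. They were replated at 10,000 cells/well for 4 h, then given ligand or vehicle (water, ethanol or DMSO) in quadruplicate for 18 h. Luciferase was read with Britelite Plus. Fold change is versus vehicle-treated cells, with one-way ANOVA versus vehicle.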

SK-N-BE(2) = test: Cytotoxicity in human SKNBE2 cells assessed as reduction in cell viability at 0.01 to 100 uM incubated for 18 hrs by Cell Titer-Glo assay; details: dose 0.01-100 µM; procedure, shortened: as §3
[7] = biological target: Nuclear receptor subfamily 4 group A member 2 (Homo sapiens) (UniProt P43354); test: Modulation of full length human Nurr1 expressed in SKNBE(2) cells co-transfected with RXRalpha and luciferase reporter plasmid harboring NBRE response element assessed as increase in luciferase activity at 100 uM incubated for 18 hrs by luciferase reporter gene assay; details: SKNBE2, filed as modulator
Procedure, shortened: (§6)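 SK-N-BE(2)-C cells were kept in 1:1 EMEM/F12 with 10% FBS at 37°C and 5% CO2. They were cotransfected with full-length Nurr1 (1 μg), full-length RXRα (1 μg) and 3xNBRE- or 3xNurRE-luc reporter (6 μg) for 18 h, replated at 10,000 cells/well for 4 h, and then treated with ligand or vehicle in quadruplicate for 18 h. The readout was luciferase luminescence as fold over vehicle, reported as mean ± s.e.m. (n=4) from 2 independent experiments, one-way ANOVA.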

[8] = biological target: Nuclear receptor subfamily 4 group A member 2 (Homo sapiens) (UniProt P43354); test: Modulation of full length human Nurr1 expressed in HEK293T cells co-transfected with RXRalpha and luciferase reporter plasmid harboring NurRE response element assessed as increase in luciferase activity at 100 uM incubated for 18 hrs by luciferase reporter gene assay; details: filed as modulator; procedure, shortened: as §2
[9] = biological target: Nuclear receptor subfamily 4 group A member 2 (Homo sapiens) (UniProt P43354); test: Modulation of full length human Nurr1 expressed in SKNBE(2) cells co-transfected with RXRalpha and luciferase reporter plasmid harboring NurRE response element assessed as increase in luciferase activity at 100 uM incubated for 18 hrs by luciferase reporter gene assay; details: SKNBE2, filed as modulator; procedure, shortened: as §6
[10] = biological target: Nuclear receptor subfamily 4 group A member 2 (Homo sapiens) (UniProt P43354); test: Modulation of full length human Nurr1 expressed in HEK293T cells co-transfected with RXRalpha and luciferase reporter plasmid harboring NBRE response element assessed as increase in luciferase activity at 100 uM incubated for 18 hrs by luciferase reporter gene assay; details: filed as modulator; procedure, shortened: as §2
[11] = biological target: Nuclear receptor subfamily 4 group A member 2 (Homo sapiens) (UniProt P43354); test: Modulation of full length human Nurr1 expressed in PC12 cells co-transfected with luciferase reporter plasmid harboring NBRE response element assessed as increase in luciferase activity at 100 uM incubated for 18 hrs by luciferase reporter gene assay; details: PC-12, filed as modulator; procedure, shortened: as §4
[12] = biological target: Nuclear receptor subfamily 4 group A member 2 (Homo sapiens) (UniProt P43354); test: Modulation of full length human Nurr1 expressed in PC12 cells co-transfected with RXRalpha and luciferase reporter plasmid harboring NBRE response element assessed as increase in luciferase activity at 100 uM incubated for 18 hrs by luciferase reporter gene assay; details: PC-12, filed as modulator; procedure, shortened: as §1
[13] = biological target: Nuclear receptor subfamily 4 group A member 2 (Homo sapiens) (UniProt P43354); test: Modulation of full length human Nurr1 expressed in HEK293T cells co-transfected with luciferase reporter plasmid harboring NBRE response element assessed as increase in luciferase activity at 100 uM incubated for 18 hrs by luciferase reporter gene assay; details: filed as modulator; procedure, shortened: as §2
PC-12 [14] = test: Modulation of Gal4-fused VP16 expressed in PC12 cells co-transfected with UAS repoter gene assessed as increase in luciferase activity at 0.01 to 100 uM incubated for 18 hrs by luciferase reporter gene assay; details: Human alphaherpesvirus 2, filed as modulator, dose 0.01-100 µM; procedure, shortened: as §5

Chain of Nuclear receptor subfamily 4 group A member 2 (Homo sapiens) (P43354 whole entry): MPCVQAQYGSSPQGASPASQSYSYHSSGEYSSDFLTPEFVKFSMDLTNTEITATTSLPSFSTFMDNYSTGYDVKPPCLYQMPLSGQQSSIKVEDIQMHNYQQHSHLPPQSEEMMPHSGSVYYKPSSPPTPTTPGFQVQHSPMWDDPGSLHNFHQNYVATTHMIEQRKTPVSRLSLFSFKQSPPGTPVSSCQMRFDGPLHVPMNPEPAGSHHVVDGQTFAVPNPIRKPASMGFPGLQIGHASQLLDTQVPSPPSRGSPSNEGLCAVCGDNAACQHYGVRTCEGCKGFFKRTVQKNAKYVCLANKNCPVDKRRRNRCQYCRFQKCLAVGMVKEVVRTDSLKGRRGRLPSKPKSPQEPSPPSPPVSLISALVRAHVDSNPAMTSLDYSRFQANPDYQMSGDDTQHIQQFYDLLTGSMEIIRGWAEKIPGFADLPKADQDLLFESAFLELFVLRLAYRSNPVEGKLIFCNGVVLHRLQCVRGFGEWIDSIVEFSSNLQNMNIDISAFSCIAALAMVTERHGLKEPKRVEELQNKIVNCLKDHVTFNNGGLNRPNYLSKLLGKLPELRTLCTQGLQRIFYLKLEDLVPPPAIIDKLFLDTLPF

How did the Activity [1] turn out when `COCCOCc1ccc(-c2cc3onc(-c4ccccc4)c3c(=O)n2C)cc1` was run?
The Activity was “Active”.

And the Activity [2]?
The Activity was “Active”.

And the Activity (HEK-293T)?
Its Activity is “Non-Toxic”.

And the Activity [3]?
The Activity was “Active”.

And the Activity (PC-12 [4])?
The Activity was “Non-Toxic”.

And the Activity [5]?
The Activity was “Active”.

What about the Activity [6] of the same compound?
The Activity was “Active”.

And the Activity (HEK293T)?
Its Activity is “Active”.

And the Activity (SK-N-BE(2))?
The Activity was “Non-Toxic”.

And the Activity [7]?
Its Activity is “Active”.

And the Activity [8]?
Its Activity is “Active”.

And the Activity [9]?
The Activity was “Active”.

What about the Activity [10] of the same compound?
The Activity was “Active”.

And the Activity [11]?
Its Activity is “Active”.

And the Activity [12]?
Its Activity is “Active”.

What about the Activity [13] of the same compound?
The Activity was “Active”.

And the Activity (PC-12 [14])?
Its Activity is “Active”.
